In ChEMBL document CHEMBL1667838, “Spirodiketopiperazine-based CCR5 antagonist: discovery of an antiretroviral drug candidate” (Bioorg Med Chem Lett, 2011):
pIC50: −log10 of the molar value. ≈ marks a conversion by molar mass, not a printed value.

What was measured:
[1] = Half life in rat at 3 mg/kg, iv; assay type: ADME, organism-based; set-up: dose 3 mg/kg, route intravenous; conditions: in vivo
[2] = Cmax in rat at 10 mg/kg, po; assay type: ADME, organism-based; set-up: dose 10 mg/kg, route oral; conditions: in vivo
Rattus norvegicus [3] = assay: (§1) AUC in rat at 10 mg/kg, po; assay type: ADME, organism-based, Plasma; set-up: dose 10 mg/kg, route oral; conditions: in vivo
Rattus norvegicus [4] = assay: (§2) AUC in rat at 3 mg/kg, iv; assay type: ADME, organism-based, Plasma; set-up: dose 3 mg/kg, route intravenous; conditions: in vivo
Summary of the method: (§3)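 Single-dose oral and intravenous administration in rats. Plasma PK parameters were derived from these dosings: clearance and Vss after iv dosing, and Cmax and AUC after oral dosing.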

[5] = Clearance in rat at 3 mg/kg, iv; assay type: ADME, organism-based; set-up: dose 3 mg/kg, route intravenous; conditions: in vivo
[6] = Half life in rat at 10 mg/kg, po; assay type: ADME, organism-based; set-up: dose 10 mg/kg, route oral; conditions: in vivo; summary of the method: as §3
Cytochrome P450 2D6 = Cytochrome P450 2D6 (Homo sapiens, UniProt P10635); assay: Inhibition of CYP2D6; assay type: ADME
Cytochrome P450 2D6, sequence (P10635 whole entry, canonical isoform): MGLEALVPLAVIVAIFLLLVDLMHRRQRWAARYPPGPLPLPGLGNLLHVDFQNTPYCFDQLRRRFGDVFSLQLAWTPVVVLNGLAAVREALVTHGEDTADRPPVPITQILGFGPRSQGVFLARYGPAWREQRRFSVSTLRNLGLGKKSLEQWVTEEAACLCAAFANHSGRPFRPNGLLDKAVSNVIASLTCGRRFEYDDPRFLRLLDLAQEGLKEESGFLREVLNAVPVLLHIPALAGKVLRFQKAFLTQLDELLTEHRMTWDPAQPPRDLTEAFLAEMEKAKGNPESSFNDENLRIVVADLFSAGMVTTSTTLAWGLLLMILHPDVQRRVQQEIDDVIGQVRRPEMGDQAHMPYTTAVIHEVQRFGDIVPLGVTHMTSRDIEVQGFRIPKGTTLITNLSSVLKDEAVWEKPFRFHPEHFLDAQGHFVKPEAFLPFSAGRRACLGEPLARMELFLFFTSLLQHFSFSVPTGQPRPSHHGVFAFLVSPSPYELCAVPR
Summary of the method: (§4)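 Inhibition tested separately against P450 isoforms 2C9, 2D6 and 3A4, with test concentrations up to 30 μM.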

Cytochrome P450 2C9 = Cytochrome P450 2C9 (Homo sapiens, UniProt P11712); assay: Inhibition of CYP2C9; assay type: ADME; summary of the method: as §4
Cytochrome P450 2C9, sequence (P11712 whole entry): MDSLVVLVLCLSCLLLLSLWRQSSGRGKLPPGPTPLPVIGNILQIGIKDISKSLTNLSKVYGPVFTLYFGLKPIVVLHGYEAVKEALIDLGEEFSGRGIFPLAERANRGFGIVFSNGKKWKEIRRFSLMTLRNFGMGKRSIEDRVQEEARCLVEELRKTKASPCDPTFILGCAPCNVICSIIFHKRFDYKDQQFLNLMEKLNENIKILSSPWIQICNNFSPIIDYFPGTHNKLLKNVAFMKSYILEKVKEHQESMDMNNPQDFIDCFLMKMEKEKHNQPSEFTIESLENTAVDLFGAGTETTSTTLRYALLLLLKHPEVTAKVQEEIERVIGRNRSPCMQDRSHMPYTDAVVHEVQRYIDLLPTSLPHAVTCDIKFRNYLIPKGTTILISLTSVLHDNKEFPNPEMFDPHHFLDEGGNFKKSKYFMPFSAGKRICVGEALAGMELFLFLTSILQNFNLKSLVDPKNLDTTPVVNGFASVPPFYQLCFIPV

Cytochrome P450 3A4 [7] = molecular target: T1, Cytochrome P450 3A4 (Homo sapiens, UniProt P08684); assay: Inhibition of CYP3A4; assay type: ADME; summary of the method: as §4
T1 sequence (P08684 whole entry): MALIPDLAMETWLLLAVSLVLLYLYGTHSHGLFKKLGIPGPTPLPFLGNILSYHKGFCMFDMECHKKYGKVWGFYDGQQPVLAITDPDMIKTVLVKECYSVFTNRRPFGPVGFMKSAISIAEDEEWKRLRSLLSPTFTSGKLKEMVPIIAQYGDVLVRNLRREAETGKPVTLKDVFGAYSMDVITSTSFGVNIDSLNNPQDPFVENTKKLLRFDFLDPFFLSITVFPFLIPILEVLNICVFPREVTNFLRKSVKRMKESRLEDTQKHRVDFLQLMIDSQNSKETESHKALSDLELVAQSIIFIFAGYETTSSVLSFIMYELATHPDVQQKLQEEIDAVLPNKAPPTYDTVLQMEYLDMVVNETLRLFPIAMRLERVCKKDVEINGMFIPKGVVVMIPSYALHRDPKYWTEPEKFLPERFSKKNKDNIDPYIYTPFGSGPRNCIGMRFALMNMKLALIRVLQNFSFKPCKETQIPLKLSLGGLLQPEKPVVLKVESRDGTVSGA

Rattus norvegicus [8] = assay: (§5) Oral bioavailability in rat at 10 mg/kg; assay type: ADME, organism-based; conditions: in vivo; summary of the method: as §3
[9] = Solubility of the compound; assay type: physicochemical
Summary of the method: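 Kinetic aqueous solubility, determined at pH 6.8 and reported in […].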

[10] = as §1; assay type: ADME, organism-based, Plasma; set-up: dose 10 mg/kg, route oral; conditions: plasma
Caco-2 = assay: Permeability across human Caco2 cell membrane; assay type: ADME, cell-based
[11] = as §2; assay type: ADME, organism-based, Plasma; set-up: dose 3 mg/kg, route intravenous; conditions: plasma; summary of the method: as §3
[12] = as §5; assay type: ADME, organism-based; conditions: in vivo; summary of the method: as §3
[13] = test system: Human immunodeficiency virus 1; assay: Antiviral activity against R5 tropic HIV1 Ba-L infected in human PBMC assessed as inhibition of […] antigen expression; assay type: functional, organism-based; conditions: Human immunodeficiency virus 1, Ba-L
[14] = test system: Human immunodeficiency virus 1; assay: Antiviral activity against multidrug-resistant R5 tropic HIV1 MM infected in human PBMC assessed as inhibition of […] antigen expression; assay type: functional, organism-based; conditions: Human immunodeficiency virus 1, MM
Cytochrome P450 3A4 [15] = molecular target: T1, Cytochrome P450 3A4; assay: Inhibition of CYP3A4 upto 30 uM; assay type: ADME; summary of the method: as §4
[16] = molecular target: C-C chemokine receptor type 5 (Homo sapiens, UniProt P51681); assay: Antagonist activity at human CCR5 expressed in CHO cells assessed as inhibition of MIP-1alpha-induced calcium mobilization Ca assay; assay type: functional, cell-based
C-C chemokine receptor type 5, sequence (P51681 whole entry): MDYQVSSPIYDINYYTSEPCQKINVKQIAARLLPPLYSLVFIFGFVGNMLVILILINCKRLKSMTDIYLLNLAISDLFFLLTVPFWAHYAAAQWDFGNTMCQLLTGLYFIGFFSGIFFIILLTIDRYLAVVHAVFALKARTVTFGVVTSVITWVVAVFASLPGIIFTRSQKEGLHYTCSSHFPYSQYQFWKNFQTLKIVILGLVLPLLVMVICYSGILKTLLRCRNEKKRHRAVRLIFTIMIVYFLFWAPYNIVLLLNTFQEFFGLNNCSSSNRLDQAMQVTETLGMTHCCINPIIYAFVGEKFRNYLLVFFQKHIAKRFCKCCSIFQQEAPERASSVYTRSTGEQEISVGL

[17] = Aqueous solubility of the compound at pH 6.8; assay type: physicochemical; conditions: buffer
Summary of the method: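 Kinetic aqueous solubility at pH 6.8, reported in μg/mL.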

SMILES | Cmax [2] | half-life [6] | pIC50 (Cytochrome P450 2D6) | pIC50 (Cytochrome P450 2C9) | pIC50 (Cytochrome P450 3A4 [7]) | solubility [9] | AUC [10] | bioavailability [12] | also measured
CCCCN1C(=O)[C@H](CC2CCCCC2)NC(=O)C12CCN(Cc1ccc(Oc3ccc(C(=O)O)cc3)cc1)CC2.Cl | 2400 ng/mL | 48.4 min | < 4.52 | 5.06 | 4.60 |  |  |  | half-life [1]: 11.1 min; AUC (Rattus norvegicus [3]): 10532 ng·h/mL; AUC (Rattus norvegicus [4]): 3091 ng·h/mL; clearance [5]: 16 mL/min/kg; F (Rattus norvegicus [8]): 34%
CCCCN1C(=O)[C@@H]([C@@H](O)C2CCCCC2)NC(=O)C12CCN(Cc1ccc(Oc3ccc(C(=O)O)cc3)cc1)CC2.Cl | 70 ng/mL | 35.2 min | < 4.52 | 4.74 | < 4.52 | 81 µM | 67.5 ng·h/mL |  | 
CCCCN1C(=O)[C@H]([C@H](O)C2CCCCC2)NC(=O)C12CCN(Cc1ccc(Oc3ccc(C(=O)O)cc3)cc1)CC2 | 280 ng/mL | 14.4 min | < 4.52 | < 4.52 | < 4.52 | 85 µM (≈ 49.1 µg/mL) | 126 ng·h/mL |  | permeability (Caco-2): 1.6 ×10⁻⁶ cm/s
CCCCN1C(=O)[C@H]([C@@H](O)C2CCCCC2)NC(=O)C12CCN(Cc1ccc(Oc3ccc(C(=O)O)cc3)cc1)CC2.Cl | 260 ng/mL | 19.2 min | < 4.52 | < 4.52 | < 4.52 | 80 µM | 213 ng·h/mL | 6.5% | half-life [1]: 16.2 min; AUC [11]: 988 ng·h/mL; clearance [5]: 50.9 mL/min/kg; permeability (Caco-2): 2.1 ×10⁻⁶ cm/s
Cc1ccc(-c2ccc3c(c2)C=C(C(=O)Nc2ccc(C[N+](C)(C)C4CCOCC4)cc2)CCC3)cc1 |  |  |  |  |  |  |  |  | pIC50 [13]: 7.55; pIC50 [14]: 7.85
CCCCN1C(=O)[C@@H]([C@H](O)C2CCCCC2)NC(=O)C12CCN(Cc1ccc(Oc3ccccc3)cc1)CC2.Cl |  |  | 5.01 | 5.43 | < 4.52 |  |  |  | inhibition (INH) (Cytochrome P450 3A4 [15]): Not Active
CCCCN1C(=O)[C@@H]([C@H](O)C(C)C)NC(=O)C12CCN(Cc1ccc(Oc3ccccc3)cc1)CC2 |  |  | < 4.52 | < 4.52 | < 4.52 |  |  |  | pIC50 [16]: 7.08
Cc1c(O)cccc1C(=O)N[C@@H](CSc1ccccc1)[C@H](O)CN1C[C@H]2CCCC[C@H]2C[C@H]1C(=O)NC(C)(C)C |  |  |  |  |  |  |  |  | pIC50 [14]: < 6.00
CCCCN1C(=O)C(CC2CCCCC2)NC(=O)C12CCN(Cc1ccc(Oc3ccccc3)cc1)CC2.Cl (racemic) |  | 103 min | 5.11 | 5.26 |  |  |  | 1.9% | solubility [17]: < 0.2 µg/mL; AUC (Rattus norvegicus [4]): 400 ng·h/mL
CCCCN1C(=O)C(CC(C)C)NC(=O)C12CCN(Cc1ccc(Oc3ccccc3)cc1)CC2.Cl (racemic) |  | 75.7 min | 5.34 | 5.23 | 4.71 |  |  | 1.3% | AUC (Rattus norvegicus [4]): 372 ng·h/mL
CCCCN1C(=O)[C@@H]([C@H](O)C2CCCCC2)NC(=O)C12CCN(Cc1ccc(Oc3ccc(C(=O)O)cc3)cc1)CC2.Cl [APLAVIROC HYDROCHLORIDE] | 2360 ng/mL | 120 min | < 4.52 | < 4.52 | < 4.52 | 70 µM | 3420 ng·h/mL | 23% | half-life [1]: 21.8 min; AUC [11]: 4400 ng·h/mL; clearance [5]: 11.3 mL/min/kg; permeability (Caco-2): 3.8 ×10⁻⁶ cm/s
COC[C@@H](c1ccc(C(F)(F)F)cc1)N1CCN(C2(C)CCN(C(=O)c3c(C)ncnc3C)CC2)C[C@@H]1C [VICRIVIROC] |  |  |  |  |  |  |  |  | pIC50 [13]: 8.40; pIC50 [14]: 8.52
